Data on 5 compounds can be found in PMC7388746 (Toxicon : official journal of the International Society on …, 2020).

The structures appear in SMILES notation. Positions of bridges follow the written chain, without caps; N, C: chain ends. Residues, ends and D or L forms follow the SMILES beside them.

The target in test [1] is T1, TRPV1 channels expressed in HEK293T cells (murine TRPV1, E571A, C-terminal eYFP) (Mus musculus, UniProt Q704Y3, E571A). Description: Patch-clamp activation of TRPV1, extracellular perfusion. It counts as cell-based.
T1 sequence (Q704Y3 whole entry E571A, the tested form may be a part): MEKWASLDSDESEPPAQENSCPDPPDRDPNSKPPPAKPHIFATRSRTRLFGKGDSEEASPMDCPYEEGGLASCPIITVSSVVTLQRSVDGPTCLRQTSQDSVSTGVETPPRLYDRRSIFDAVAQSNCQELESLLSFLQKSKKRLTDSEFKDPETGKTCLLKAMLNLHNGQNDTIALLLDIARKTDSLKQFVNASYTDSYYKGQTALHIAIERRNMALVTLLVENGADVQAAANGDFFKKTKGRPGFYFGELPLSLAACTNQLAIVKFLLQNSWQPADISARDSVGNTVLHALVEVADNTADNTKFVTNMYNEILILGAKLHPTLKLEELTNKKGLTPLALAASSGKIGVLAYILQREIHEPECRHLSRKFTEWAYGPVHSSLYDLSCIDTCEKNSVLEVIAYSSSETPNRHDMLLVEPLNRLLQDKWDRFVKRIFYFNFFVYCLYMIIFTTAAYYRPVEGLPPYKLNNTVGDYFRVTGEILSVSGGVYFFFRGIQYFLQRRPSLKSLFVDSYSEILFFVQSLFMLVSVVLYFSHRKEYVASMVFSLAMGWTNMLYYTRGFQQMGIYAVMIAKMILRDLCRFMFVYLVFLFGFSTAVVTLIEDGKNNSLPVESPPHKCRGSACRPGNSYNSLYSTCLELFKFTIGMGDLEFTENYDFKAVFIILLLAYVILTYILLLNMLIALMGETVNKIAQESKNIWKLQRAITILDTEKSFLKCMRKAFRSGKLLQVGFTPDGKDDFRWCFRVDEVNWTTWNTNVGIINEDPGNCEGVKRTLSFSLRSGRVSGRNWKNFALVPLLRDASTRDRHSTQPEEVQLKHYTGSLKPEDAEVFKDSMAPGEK
Test [2] relates to TRPV1. The note with it: cited from earlier work.
In the next test the test system is TRPV3. Briefly: Whole-cell patch-clamp of TRPV3. Particulars: n = 4. The class given is cell-based. A digest of the protocol: (§1)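 Channels transiently expressed in HEK293T cells (DMEM, 10% FBS, 37 °C, 5% CO2; Lipofectamine 3000) and recorded 24–48 h after transfection. Whole-cell, ~4 MΩ pipettes, 60% series-resistance compensation. Bath and pipette: 130 mM NaCl, 10 mM glucose, 0.2 mM EDTA, 3 mM HEPES pH 7.2. Sampled 10 kHz, filtered 2.9 kHz, 22 °C, rapid gravity perfusion. Mean ± SEM.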

Test [3] has as its target T1, TRPV1 channels expressed in HEK293T cells (murine TRPV1, E571A, C-terminal eYFP). Description: Single-channel recording of TRPV1. The class given is cell-based. The note with it: outside-out; 300 μM RhTx2, on first perfusion.
A further test has as its system TRPV2. Briefly: Whole-cell patch-clamp of TRPV2. It counts as cell-based. Particulars: n = 4. A digest of the protocol:
as §1

Test [4] has as its target T1, TRPV1 channels expressed in HEK293T cells (murine TRPV1, E571A, C-terminal eYFP). Briefly: TRPV1 desensitization on prolonged application and recovery. Particulars: RhTx2 300 μM vs RhTx 10 μM. The class given is cell-based.
The subject of test [5] is TRPV1. The note with it: animal studies, ref Kaszas et al., 2012, Lebovitz et al.; cited from earlier work.
The target in test [6] is T1, TRPV1 channels expressed in HEK293T cells (murine TRPV1, E571A, C-terminal eYFP). Briefly: Inside-out patch-clamp of TRPV1, intracellular perfusion. The class given is cell-based.

On to `Oc1cc2c(cc1O)CN(C(=S)NCCc1ccc(Cl)cc1)CCC2` [capsazepine], for which, in test [1], the “block of RhTx2 activation of TRPV1 (in words)” value is “cannot be blocked”. In addition, in the test on TRPV1 [2] (ref Cao et al., 2013, Yang et al., 2015), the “mode of inhibition vs capsaicin, literature (in words)” value is reported as “competitive inhibitor”.

In the case of `CC[C@H](C)[C@H](NC(=O)[C@@H]1CSSC[C@@H]2NC(=O)[C@H]([C@@H](C)O)NC(=O)[C@H](C(C)C)NC(=O)CNC(=O)[C@H](CC(N)=O)NC(=O)[C@@H](NC(=O)[C@@H]3CCCN3C(=O)[C@H](CC(N)=O)NC(=O)[C@H](CC(N)=O)NC(=O)[C@H](CC(C)C)NC(=O)[C@H](Cc3ccc(O)cc3)NC(=O)[C@H](CCCCN)NC(=O)[C@H](CO)NC(=O)[C@@H](N)CC(N)=O)CSSC[C@H](NC(=O)[C@H](CCCNC(=N)N)NC(=O)[C@H](Cc3ccc(O)cc3)NC(=O)CNC(=O)[C@H](CO)NC(=O)[C@@H]3CCCN3C2=O)C(=O)N[C@@H](CO)C(=O)N[C@@H]([C@@H](C)CC)C(=O)N[C@@H](C(C)C)C(=O)N[C@@H](CC(=O)O)C(=O)N[C@@H](CCCCN)C(=O)N[C@@H](CCC(N)=O)C(=O)N1)C(=O)N[C@@H](CCCCN)C(=O)N[C@@H](CCCCN)C(=O)N[C@@H](CCC(=O)O)C(=O)O` [RhTx2] (H-NSKYLNNPCNGVTCPSGYRCSIVDKQCIKKE-OH; disulfide 9-20, 14-27; N-terminus and C-terminus assumed), in the test on TRPV3, the “current activation in TRPV3 compared with TRPV1 (in words)” value is reported as “much smaller”. Moreover, in test [1] (EC50 of RhTx2 relative to RhTx, apparent binding affinity much lower), the “change in EC50, RhTx2 vs RhTx (fold)” value is around 100 fold. For the same compound, in test [1] (TRPV1 vs TRPV2 and TRPV3, whole-cell, n = 4 per channel), the “selectivity (in words)” value was “selective for TRPV1 channel”. Also, the “TRPV1 activation (in words)” value in test [1] (perfused from extracellular side, whole-cell recording, HEK293T) was “robustly activated TRPV1”. The “initial single-channel opening (in words)” value in test [3] is reported as “strong channel opening”. In the test with TRPV2, the “current activation in TRPV2 compared with TRPV1 (in words)” value is “much smaller”. For the same compound, the “steady state open probability in the desensitized state (in words)” value in test [4] is listed as “significantly lower than that of RhTx”.

On to `CC[C@H](C)[C@H](NC(=O)[C@@H]1CSSC[C@@H]2NC(=O)[C@H]([C@@H](C)O)NC(=O)[C@H](C(C)C)NC(=O)CNC(=O)[C@H](CC(N)=O)NC(=O)[C@@H](NC(=O)[C@@H]3CCCN3C(=O)[C@H](CC(N)=O)NC(=O)[C@H](CC(N)=O)NC(=O)[C@@H](N)CC(C)C)CSSC[C@H](NC(=O)[C@H](CCCNC(=N)N)NC(=O)[C@H](Cc3ccc(O)cc3)NC(=O)CNC(=O)[C@H](CO)NC(=O)[C@@H]3CCCN3C2=O)C(=O)N[C@@H](CO)C(=O)N[C@@H]([C@@H](C)CC)C(=O)N[C@@H](C(C)C)C(=O)N[C@@H](CC(=O)O)C(=O)N[C@@H](CCCCN)C(=O)N[C@@H](CCC(N)=O)C(=O)N1)C(=O)N[C@@H](CCCCN)C(=O)N[C@@H](CCCCN)C(=O)N[C@@H](CCC(=O)O)C(=O)O` [RhTx] (H-LNNPCNGVTCPSGYRCSIVDKQCIKKE-OH; disulfide 5-16, 10-23; N-terminus and C-terminus assumed), for which, in the test with TRPV1 [2] (ref Yang et al., 2015, Luo et al., 2019), the “mechanism of TRPV1 desensitization, literature (in words)” value is given as “mechanistically similar to the heat desensitization”. Besides, in the test on TRPV1 [2] (ref Yang et al., 2015), the “TRPV1 activation, literature (in words)” value is “strongly activates TRPV1” and the “binding site on TRPV1, literature (in words)” value is recorded as “binds to the outer pore region above the pore helix”.

`CCOC(=O)C1=C(c2ccccc2)NC(C)=C(C(=O)SCCOC)C1CC` (stereo not drawn) [MRS1477]: the “analgesic effect and side effects, literature (in words)” value in the test on TRPV1 [5] was “analgesic effects without side effects such as hyperthermia”. The “TRPV1 allosteric modulation, literature (in words)” value in the test with TRPV1 [2] (ref Kaszas et al., 2012, Lebovitz et al.) was “positively and allosterically modulate the ligand activation of TRPV1”.

`COc1cc(CNC(=O)CCCC/C=C/C(C)C)ccc1O` [capsaicin]: the “TRPV1 activation by intracellular application (in words)” value in test [6] is given as “robustly activated”.
